Test results as given in ChEMBL document CHEMBL4196006, “Aryl thiosemicarbazones for the treatment of trypanosomatidic infections” (Eur J Med Chem, 2018).
Activity calls are given as the source filed them. The rule behind the calls is not given here.

Assays:
Trypanosoma brucei [1] = assay: Antitrypanosomal activity against Trypanosoma brucei Lister 427 bloodstream form assessed as parasite growth inhibition at 50 uM after 72 hrs by SYBR Green assay relative to control; type: functional; conditions: for inhibition of growth at 50 µM: Lister 427, 72 h, read-out: GI
Leishmania infantum = assay: Antileishmanial activity against Leishmania infantum amastigote form assessed as parasite growth inhibition at 50 uM after 72 hrs by steady-Glo reagent based assay relative to control; type: functional; conditions: read-out: GI
Procedure, shortened: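 Intramacrophage L. infantum amastigotes in THP-1-derived macrophages, tested at 50 μM or in dose-response. Plates held 72 h at 37 °C, 5% CO2. Medium was replaced by PBS, macrophages lysed, and parasites read by Steady-Glo luminescence. High-content imaging gave host cell number, infection ratio (infected/total cells) and parasites per infected cell. Values are means of at least two independent experiments.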

Trypanosoma cruzi = assay: Antitrypanosomal activity against Trypanosoma cruzi amastigote form infected in human U2OS cells assessed as parasite growth inhibition at 50 uM after 72 hrs relative to control; type: functional; conditions: for inhibition of growth at 50 µM: read-out: GI
Procedure, shortened: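 U2OS monolayers grown for 24 h, then infected with tissue-derived trypomastigotes of T. cruzi Y strain. Compounds were added 24 h after infection at 50 μM (single-point) or in dose-response, with 72 h exposure. Plates were fixed, stained and analysed by high-content imaging; activity was normalized to infected and non-infected controls. Means of at least two experiments; benznidazole as reference.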

Trypanosoma brucei [2] = assay: Antitrypanosomal activity against Trypanosoma brucei Lister 427 bloodstream form at 10 uM after 72 hrs by resazurin dye-based assay relative to control; type: functional
Trypanosoma brucei [3] = assay: Potentiation of methotrexate-induced antitrypanosomal activity against Trypanosoma brucei Lister 427 bloodstream form at 10 uM after 72 hrs by resazurin dye-based assay relative to control; type: functional
CYP1A2 = target: T1, CYP1A2 (Homo sapiens, UniProt P05177); assay: Inhibition of human microsomal CYP1A2 expressed in baculovirus infected BTI-TN-5B1-4 cells at 10 uM incubated for 30 mins by luciferase assay relative to control; type: ADME
T1 sequence (P05177 whole entry): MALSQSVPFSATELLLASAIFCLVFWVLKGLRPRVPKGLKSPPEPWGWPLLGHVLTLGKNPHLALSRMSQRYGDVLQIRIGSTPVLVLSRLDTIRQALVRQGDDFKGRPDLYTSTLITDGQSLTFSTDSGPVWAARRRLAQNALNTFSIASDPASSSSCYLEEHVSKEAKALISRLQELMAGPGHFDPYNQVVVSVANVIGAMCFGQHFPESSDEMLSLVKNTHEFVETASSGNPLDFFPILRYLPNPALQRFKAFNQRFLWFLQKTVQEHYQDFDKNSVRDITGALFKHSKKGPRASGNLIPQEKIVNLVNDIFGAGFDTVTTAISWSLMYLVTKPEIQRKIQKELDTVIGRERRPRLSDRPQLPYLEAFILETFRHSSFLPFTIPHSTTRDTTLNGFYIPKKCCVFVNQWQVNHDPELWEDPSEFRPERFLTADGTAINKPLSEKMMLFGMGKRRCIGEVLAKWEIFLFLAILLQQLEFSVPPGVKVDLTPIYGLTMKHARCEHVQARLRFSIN
Procedure, shortened: (§1)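 CYP1A2, 2C9, 2C19, 2D6 and 3A4 in microsomes from baculovirus-infected insect cells, each with a P450-Glo luminogenic substrate. Inhibition read as loss of light; single-point at 10 μM, triplicate.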

Trypanosoma brucei [4] = assay: Potentiation of methotrexate-induced antitrypanosomal activity against Trypanosoma brucei Lister 427 bloodstream form at 10 uM after 72 hrs by resazurin dye-based assay; type: functional
hERG (KCNH2) = hERG (KCNH2) (Homo sapiens, UniProt Q12809); assay: Inhibition of human ERG at 10 uM incubated for 2 hrs by fluorescence polarisation assay relative to control
CYP2C9 = CYP2C9 (Homo sapiens, UniProt P11712); assay: Inhibition of human microsomal CYP2C9 expressed in baculovirus infected BTI-TN-5B1-4 cells at 10 uM incubated for 30 mins by luciferase assay relative to control; type: ADME; procedure, shortened: as §1
CYP2C19 = CYP2C19 (Homo sapiens, UniProt P33261); assay: Inhibition of human microsomal CYP2C19 expressed in baculovirus infected BTI-TN-5B1-4 cells at 10 uM incubated for 30 mins by luciferase assay relative to control; type: ADME; procedure, shortened: as §1
CYP2D6 = CYP2D6 (Homo sapiens, UniProt P10635); assay: Inhibition of human microsomal CYP2D6 expressed in baculovirus infected BTI-TN-5B1-4 cells at 10 uM incubated for 30 mins by luciferase assay relative to control; type: ADME; procedure, shortened: as §1
CYP3A4 = CYP3A4 (Homo sapiens, UniProt P08684); assay: Inhibition of human microsomal CYP3A4 expressed in baculovirus infected BTI-TN-5B1-4 cells at 10 uM incubated for 30 mins by luciferase assay relative to control; type: ADME; procedure, shortened: as §1
Aurora kinase B = Aurora kinase B (Homo sapiens, UniProt Q96GD4); assay: Inhibition of recombinant full-length human aurora B kinase expressed in baculovirus system at 10 uM using MBP as substrate incubated for 45 mins by ADP-glo kinase assay; conditions: probe MBP
Procedure, shortened: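 Aurora B activity measured as ADP formation via coupled luciferase ADP-Glo luminescence; single-point at 10 μM, triplicate.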

[5] = Cytotoxicity against human 786-O cells assessed as inhibition of mitochondrial viability at 10 uM after 6 hrs by CMXRos staining based assay relative to control; type: cell-based, 786-0; conditions: read-out: INH
Procedure, shortened: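 Mitochondrial toxicity monitored by MitoTracker Red CMXRos uptake and high-content imaging; compound at 10 μM, triplicate.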

[6] = Cytotoxicity against human THP1 cells assessed as viable cells at 100 uM after 72 hrs by MTT assay relative to control; type: cell-based, THP-1; conditions: read-out: Activity
Procedure, shortened: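 THP-1-derived macrophages exposed to compounds for 72 h, tested at 100 μM or in dose-response; viability read by MTT colorimetric assay.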

[7] = Cytotoxicity against human U2OS cells assessed as viable cells at 50 uM after 72 hrs by MTT assay relative to control; type: cell-based; conditions: read-out: Activity
[8] = target: T2, Pteridine reductase, putative (Trypanosoma brucei) (UniProt Q581W1); assay: Inhibition of Trypanosoma brucei PTR1 at 50 uM using H2B as substrate in presence of NADPH by photometric analysis relative to control
T2 sequence (whole entry): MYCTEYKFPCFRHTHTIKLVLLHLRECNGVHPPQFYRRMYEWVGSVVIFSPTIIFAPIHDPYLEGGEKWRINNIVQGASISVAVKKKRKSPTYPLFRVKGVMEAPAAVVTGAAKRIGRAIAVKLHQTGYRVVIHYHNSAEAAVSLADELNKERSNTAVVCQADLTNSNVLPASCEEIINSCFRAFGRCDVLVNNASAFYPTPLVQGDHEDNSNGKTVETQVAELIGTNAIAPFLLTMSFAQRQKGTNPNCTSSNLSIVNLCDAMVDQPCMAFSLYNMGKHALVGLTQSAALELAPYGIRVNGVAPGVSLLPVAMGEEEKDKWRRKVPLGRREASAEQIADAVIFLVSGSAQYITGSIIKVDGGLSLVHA

[9] = target: T3, Pteridine reductase 1 (Leishmania major) (UniProt Q01782); assay: Inhibition of Leishmania major PTR1 at 50 uM using H2B as substrate in presence of NADPH by photometric analysis relative to control
T3 sequence (whole entry): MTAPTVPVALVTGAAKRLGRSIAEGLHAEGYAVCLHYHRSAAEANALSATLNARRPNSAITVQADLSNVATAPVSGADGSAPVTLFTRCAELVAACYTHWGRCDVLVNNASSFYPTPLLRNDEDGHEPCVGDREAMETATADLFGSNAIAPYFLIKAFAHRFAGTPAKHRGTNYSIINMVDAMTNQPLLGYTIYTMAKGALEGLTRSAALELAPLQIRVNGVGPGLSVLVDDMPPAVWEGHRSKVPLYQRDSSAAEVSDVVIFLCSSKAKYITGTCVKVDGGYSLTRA

[10] = Cytotoxicity against human A549 cells assessed as growth inhibition at 10 uM after 48 hrs by CellTiter-Glo assay relative to control; values are per cent of control; conditions: A549 cells
[11] = Cytotoxicity against human WI38 cells assessed as growth inhibition at 10 uM after 48 hrs by CellTiter-Glo assay relative to control; values are per cent of control; conditions: WI38 cells

CYP2C19, sequence (P33261 whole entry): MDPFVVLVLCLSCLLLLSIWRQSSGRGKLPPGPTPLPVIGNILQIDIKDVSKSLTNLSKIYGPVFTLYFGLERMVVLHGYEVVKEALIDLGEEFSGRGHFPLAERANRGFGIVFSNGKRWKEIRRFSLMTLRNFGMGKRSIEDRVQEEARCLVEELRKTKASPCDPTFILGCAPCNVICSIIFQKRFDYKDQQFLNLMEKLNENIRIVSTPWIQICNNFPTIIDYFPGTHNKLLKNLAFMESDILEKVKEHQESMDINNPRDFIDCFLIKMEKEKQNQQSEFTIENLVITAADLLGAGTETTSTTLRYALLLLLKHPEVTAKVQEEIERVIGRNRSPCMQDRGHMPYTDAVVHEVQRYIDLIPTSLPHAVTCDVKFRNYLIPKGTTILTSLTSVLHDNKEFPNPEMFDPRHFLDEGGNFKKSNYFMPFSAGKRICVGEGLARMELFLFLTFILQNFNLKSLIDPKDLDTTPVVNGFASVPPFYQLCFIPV
hERG (KCNH2), sequence (Q12809 whole entry): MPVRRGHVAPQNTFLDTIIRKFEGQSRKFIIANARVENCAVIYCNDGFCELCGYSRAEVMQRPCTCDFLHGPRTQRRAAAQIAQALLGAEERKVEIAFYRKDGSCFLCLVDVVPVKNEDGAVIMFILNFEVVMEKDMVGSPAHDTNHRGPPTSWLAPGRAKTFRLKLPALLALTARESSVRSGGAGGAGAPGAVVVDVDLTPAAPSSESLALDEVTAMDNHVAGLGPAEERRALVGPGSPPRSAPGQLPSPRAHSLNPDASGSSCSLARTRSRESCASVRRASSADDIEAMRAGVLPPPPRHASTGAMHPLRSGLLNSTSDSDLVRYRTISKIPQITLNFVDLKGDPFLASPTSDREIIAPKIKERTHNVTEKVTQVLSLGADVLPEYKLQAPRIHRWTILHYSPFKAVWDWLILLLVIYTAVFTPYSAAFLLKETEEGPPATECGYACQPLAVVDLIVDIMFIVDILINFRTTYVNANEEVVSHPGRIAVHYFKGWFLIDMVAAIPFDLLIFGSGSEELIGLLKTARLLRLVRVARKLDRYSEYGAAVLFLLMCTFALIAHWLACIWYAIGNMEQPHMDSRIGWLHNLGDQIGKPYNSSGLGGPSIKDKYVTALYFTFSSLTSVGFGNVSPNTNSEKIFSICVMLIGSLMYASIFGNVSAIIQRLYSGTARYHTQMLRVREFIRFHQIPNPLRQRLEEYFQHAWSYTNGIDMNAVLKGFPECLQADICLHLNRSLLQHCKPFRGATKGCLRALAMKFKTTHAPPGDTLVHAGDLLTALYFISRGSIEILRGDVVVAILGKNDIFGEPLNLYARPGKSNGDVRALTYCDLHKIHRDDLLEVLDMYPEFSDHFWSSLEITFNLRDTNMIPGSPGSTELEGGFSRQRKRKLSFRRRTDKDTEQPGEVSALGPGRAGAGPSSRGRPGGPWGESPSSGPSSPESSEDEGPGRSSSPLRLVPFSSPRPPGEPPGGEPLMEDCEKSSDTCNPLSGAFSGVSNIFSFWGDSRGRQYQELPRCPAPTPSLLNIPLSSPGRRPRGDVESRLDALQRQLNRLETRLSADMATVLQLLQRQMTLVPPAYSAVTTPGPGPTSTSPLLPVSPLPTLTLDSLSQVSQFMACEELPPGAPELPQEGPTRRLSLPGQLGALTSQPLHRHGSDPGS
Aurora kinase B, sequence (Q96GD4 whole entry): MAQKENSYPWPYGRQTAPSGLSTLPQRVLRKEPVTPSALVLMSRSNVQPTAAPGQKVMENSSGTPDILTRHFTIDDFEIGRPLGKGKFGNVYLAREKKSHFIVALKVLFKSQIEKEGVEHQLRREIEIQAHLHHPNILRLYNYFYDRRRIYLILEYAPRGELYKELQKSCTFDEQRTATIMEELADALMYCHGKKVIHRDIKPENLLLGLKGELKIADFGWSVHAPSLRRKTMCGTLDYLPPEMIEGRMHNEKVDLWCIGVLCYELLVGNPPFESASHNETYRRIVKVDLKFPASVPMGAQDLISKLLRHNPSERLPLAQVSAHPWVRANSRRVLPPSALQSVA
CYP3A4, sequence (P08684 whole entry): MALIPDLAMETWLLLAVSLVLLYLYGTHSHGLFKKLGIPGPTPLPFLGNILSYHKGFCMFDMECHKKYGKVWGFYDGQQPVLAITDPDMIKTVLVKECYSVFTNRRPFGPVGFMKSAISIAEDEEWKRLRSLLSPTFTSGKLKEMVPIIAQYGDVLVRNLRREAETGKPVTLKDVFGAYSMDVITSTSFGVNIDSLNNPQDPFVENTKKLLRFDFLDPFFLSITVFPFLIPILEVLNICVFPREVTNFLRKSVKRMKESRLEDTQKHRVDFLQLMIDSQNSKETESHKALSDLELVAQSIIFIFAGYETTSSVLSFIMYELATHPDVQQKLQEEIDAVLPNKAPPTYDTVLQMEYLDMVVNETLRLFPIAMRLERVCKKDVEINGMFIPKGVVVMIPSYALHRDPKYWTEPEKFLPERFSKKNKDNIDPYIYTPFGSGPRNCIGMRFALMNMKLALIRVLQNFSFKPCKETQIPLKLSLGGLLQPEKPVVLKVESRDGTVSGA
CYP2C9, sequence (P11712 whole entry): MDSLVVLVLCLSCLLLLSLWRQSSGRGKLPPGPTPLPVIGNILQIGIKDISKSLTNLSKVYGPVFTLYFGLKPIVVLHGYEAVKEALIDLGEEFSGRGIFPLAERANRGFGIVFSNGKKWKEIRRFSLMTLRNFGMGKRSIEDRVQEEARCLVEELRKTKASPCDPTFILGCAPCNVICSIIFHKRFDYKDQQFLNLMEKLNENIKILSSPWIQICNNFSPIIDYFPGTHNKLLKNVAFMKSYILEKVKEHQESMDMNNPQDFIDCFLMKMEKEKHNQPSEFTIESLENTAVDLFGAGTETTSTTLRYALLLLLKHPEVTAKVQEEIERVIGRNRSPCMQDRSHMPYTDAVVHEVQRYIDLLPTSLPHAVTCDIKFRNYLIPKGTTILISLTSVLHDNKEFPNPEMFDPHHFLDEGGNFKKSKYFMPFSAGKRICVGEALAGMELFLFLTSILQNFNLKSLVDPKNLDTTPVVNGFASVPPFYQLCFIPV
CYP2D6, sequence (P10635 whole entry): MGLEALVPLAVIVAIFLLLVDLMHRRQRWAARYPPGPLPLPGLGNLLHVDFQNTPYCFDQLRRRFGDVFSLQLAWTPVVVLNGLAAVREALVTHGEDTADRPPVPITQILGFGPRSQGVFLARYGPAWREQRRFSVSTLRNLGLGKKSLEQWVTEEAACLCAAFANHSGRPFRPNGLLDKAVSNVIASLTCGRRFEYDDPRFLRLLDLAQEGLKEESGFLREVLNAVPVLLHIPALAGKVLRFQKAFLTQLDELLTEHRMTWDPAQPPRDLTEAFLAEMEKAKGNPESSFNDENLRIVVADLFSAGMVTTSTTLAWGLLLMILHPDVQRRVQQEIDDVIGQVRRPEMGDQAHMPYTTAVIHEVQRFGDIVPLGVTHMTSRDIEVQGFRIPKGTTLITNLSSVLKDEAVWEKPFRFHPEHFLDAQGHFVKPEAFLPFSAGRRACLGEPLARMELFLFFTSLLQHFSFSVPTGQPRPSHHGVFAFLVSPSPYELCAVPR

| SMILES | growth inhibition (GI) (Trypanosoma brucei [1]) | inhibition of growth at 50 µM (Leishmania infantum) | inhibition of growth at 50 µM (Trypanosoma cruzi) | Activity (Trypanosoma brucei [2]) | Activity (Trypanosoma brucei [3]) | inhibition at 0.5 h, 10 µM (CYP1A2) | PF (Trypanosoma brucei [4]) | inhibition at 2 h, 10 µM (hERG (KCNH2)) | inhibition at 0.5 h, 10 µM (CYP2C9) | inhibition at 0.5 h, 10 µM (CYP2C19) | inhibition at 0.5 h, 10 µM (CYP2D6) | inhibition at 0.5 h, 10 µM (CYP3A4) | inhibition at 0.75 h, 10 µM (Aurora kinase B) | cytotoxicity at 6 h, 10 µM [5] | viability at 72 h, 100 µM [6] | viability at 72 h, 50 µM [7] | inhibition [8] | inhibition [9] | cell growth (% of control) at 48 h, 10 µM [10] | cell growth (% of control) at 48 h, 10 µM [11] | other results |
| --- | --- | --- | --- | --- | --- | --- | --- | --- | --- | --- | --- | --- | --- | --- | --- | --- | --- | --- | --- | --- | --- |
| C/C(=N\NC(N)=S)c1ccc(N)cc1 | inactive | 9.54% | 51.8% | 4.67% | 75.17% | 11.5% | 2.6 | 6.38% | 7.46% | -20.7% | -13.1% | -4.06% | -14.2% | -5.04% | 95.2% | 113% | 10.2% | 2.62% | 141% | 83.1% |  |
| NC(=S)N/N=C/c1csc2ccccc12 |  | 24.4% | 24.3% | 21% | 52.33% | 100% | 1.16 | -5.27% | 14.6% | -17.1% | 22.1% | 5.98% | -4.29% | 12.6% | 44.9% | 152% | 3.09% | 4.9% | 101% | 95.3% | inhibition of growth at 50 µM (Trypanosoma brucei [1]): 3.57% |
| Cc1ccsc1/C=N/NC(N)=S |  | 8.28% | 24.9% | 8.33% | 34.17% | 38.3% | 1.05 | -5.98% | 4.24% | -20.7% | 8.57% | -8.16% | -5.27% | 2.15% | 76% | 95.8% | inactive | 1.75% | 91.9% | 85.4% | inhibition of growth at 50 µM (Trypanosoma brucei [1]): 17.3% |
| NC(=S)N/N=C/c1ccc(N)cc1 | inactive | 38.6% |  | 4.33% | 73.67% | -1.56% | 2.58 | 3.02% | 3.06% | -39.5% | -6.6% | -13.1% | -10.5% | -7.54% | 74.4% | 125% | 7.43% | 3.6% | 125% | 121% | growth inhibition (GI) (Trypanosoma cruzi): inactive |
| C/C(=N\NC(N)=S)c1ccc(O)cc1 | inactive | 23.9% | 37% | 14.83% | 87.83% | -0.75% | 2.25 | 3.53% | -9.01% | -63.9% | -24.5% | -4.7% | -0.05% | 5.9% | 72.2% | 90.2% | 26.2% | 7.77% | 126% | 101% |  |
